Data on one compound can be found in ChEMBL document CHEMBL1944548, “Discovery of kinase spectrum selective macrocycle (16E)-14-methyl-20-oxa-5,7,14,26-tetraazatetracyclo[19.3.1.1(2,6).1(8,12)]heptacosa-1(25),2(26),3,5,8(27),9,11,16,21,23-decaene (SB1317/TG02), a potent inhibitor of cyclin dependent kinases (CDKs), Janus kinase 2 (JAK2), and fms-like tyrosine …” (J Med Chem, 2012).

Data set [1] concerns the target T1, Receptor-type tyrosine-protein kinase FLT3 (Homo sapiens, UniProt P36888).
T1 sequence (P36888 whole entry): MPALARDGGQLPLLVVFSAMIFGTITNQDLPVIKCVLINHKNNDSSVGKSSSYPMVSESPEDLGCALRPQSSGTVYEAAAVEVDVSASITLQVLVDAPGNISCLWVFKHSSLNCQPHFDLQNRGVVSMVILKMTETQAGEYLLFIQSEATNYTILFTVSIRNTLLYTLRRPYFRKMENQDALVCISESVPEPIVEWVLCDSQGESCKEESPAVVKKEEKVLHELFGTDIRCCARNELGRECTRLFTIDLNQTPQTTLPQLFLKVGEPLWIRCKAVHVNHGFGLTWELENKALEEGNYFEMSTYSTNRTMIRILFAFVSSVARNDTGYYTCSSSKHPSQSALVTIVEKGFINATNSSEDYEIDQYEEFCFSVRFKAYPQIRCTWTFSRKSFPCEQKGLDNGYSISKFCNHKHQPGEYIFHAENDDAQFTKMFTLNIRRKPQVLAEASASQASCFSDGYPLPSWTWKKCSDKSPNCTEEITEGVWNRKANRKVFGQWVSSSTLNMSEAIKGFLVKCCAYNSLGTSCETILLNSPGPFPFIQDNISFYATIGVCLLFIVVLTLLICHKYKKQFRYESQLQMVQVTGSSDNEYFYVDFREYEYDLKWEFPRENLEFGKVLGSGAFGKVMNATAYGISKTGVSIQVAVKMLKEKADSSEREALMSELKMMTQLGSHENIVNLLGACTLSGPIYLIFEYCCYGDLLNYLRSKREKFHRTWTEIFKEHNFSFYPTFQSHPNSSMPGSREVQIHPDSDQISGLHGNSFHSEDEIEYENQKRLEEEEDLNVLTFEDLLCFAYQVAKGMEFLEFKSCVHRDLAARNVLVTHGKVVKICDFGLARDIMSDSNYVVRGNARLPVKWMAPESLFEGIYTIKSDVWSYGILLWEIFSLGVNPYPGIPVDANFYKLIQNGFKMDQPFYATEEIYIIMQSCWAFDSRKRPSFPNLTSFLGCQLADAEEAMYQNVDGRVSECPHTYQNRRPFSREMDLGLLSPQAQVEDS
Briefly: Inhibition of recombinant Flt3 using poly(Glu,Tyr) as substrate after 2 hrs by luminescence assay.

The subject of data set [2] is Ramos. Briefly: Antitumor activity against human Ramos cells xenografted in BALB/c nude mouse assessed as tumor growth inhibition at 75 mg/kg, po qd on a 2 days on and 5 days off schedule for 15 days. The class given is functional. Conditions: read-out: GI.
Data set [3] concerns Ramos. The data set can be described thus: Antitumor activity against human Ramos cells xenografted in BALB/c nude mouse assessed as tumor growth inhibition at 15 mg/kg, ip qd on a 5 days on 5 days off schedule for 15 days. The class given is functional. The settings on record: route intraperitoneal, read-out: GI.
Data set [4] has as its system HCT-116. Briefly: Antitumor activity against human HCT116 cells xenografted in po dosed BALB/c nude mouse assessed as tumor growth inhibition. The data set is classed as functional, organism-based. Put shortly:
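Female BALB/c nude mice implanted sc with 5 × 10^6 HCT-116 cells; treatment began day 8 after inoculation when tumors were 75–144 mm3 (group mean 105 mm3), 9–10 mice/group. Oral gavage at 50 or 75 mg/kg, Mon/Wed/Fri, in 0.5% methylcellulose/0.1% Tween 80, to day 15. Volume (w2l)/2 measured twice weekly. %TGI from day-15 median volumes vs vehicle.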

A short description of data set [5]: Cmax in BALB/c mouse at 75 mg/kg, po by LC-MS/MS analysis. The class given is ADME, organism-based. Further details: dose 75 mg/kg, route oral. Conditions: in vivo. In a few lines:
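Male BALB/c mice (~10−12 weeks, 17−22 g) gavaged with 75 mg/kg as a suspension in 0.5% methylcellulose/0.1% Tween 80. Serial blood by cardiac puncture over 0−24 h into K3EDTA, plasma stored at −70 °C, LC−MS/MS; parameters by noncompartmental analysis.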

Data set [6] is described as follows: Terminal half life in BALB/c mouse at 5 mg/kg, iv by LC-MS/MS analysis. Further details: dose 5 mg/kg, route intravenous. The class given is ADME, organism-based. The settings on record: in vivo, read-out: beta t1/2 (converted).
Data set [7] can be described thus: Clearance in BALB/c mouse at 5 mg/kg, iv by LC-MS/MS analysis. The data set is classed as ADME, organism-based. Also on record: dose 5 mg/kg, route intravenous. Conditions: in vivo.
For the next data set, the target named is Cytochrome P450 2C9 (Homo sapiens, UniProt P11712). The data set can be described thus: Inhibition of CYP2C9 in human liver microsomes using Tolbutamide as substrate after 60 mins by LC-MS/MS analysis. The data set is classed as ADME, Microsome. In a few lines: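 Human liver microsomes (0.5 mg/mL for CYP2C19, 1 mg/mL for CYP2C9), NADPH 1 mM, test at 0.05−25 μM (DMSO 0.35% final), 37 °C; probes mephenytoin 25 μM (CYP2C19) and tolbutamide 120 μM (CYP2C9), 60 min each. IC50 from decrease in metabolite formation vs vehicle.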

Another data set concerns the target T2, Cytochrome P450 1A2 (Homo sapiens, UniProt P05177).
T2 sequence (P05177 whole entry): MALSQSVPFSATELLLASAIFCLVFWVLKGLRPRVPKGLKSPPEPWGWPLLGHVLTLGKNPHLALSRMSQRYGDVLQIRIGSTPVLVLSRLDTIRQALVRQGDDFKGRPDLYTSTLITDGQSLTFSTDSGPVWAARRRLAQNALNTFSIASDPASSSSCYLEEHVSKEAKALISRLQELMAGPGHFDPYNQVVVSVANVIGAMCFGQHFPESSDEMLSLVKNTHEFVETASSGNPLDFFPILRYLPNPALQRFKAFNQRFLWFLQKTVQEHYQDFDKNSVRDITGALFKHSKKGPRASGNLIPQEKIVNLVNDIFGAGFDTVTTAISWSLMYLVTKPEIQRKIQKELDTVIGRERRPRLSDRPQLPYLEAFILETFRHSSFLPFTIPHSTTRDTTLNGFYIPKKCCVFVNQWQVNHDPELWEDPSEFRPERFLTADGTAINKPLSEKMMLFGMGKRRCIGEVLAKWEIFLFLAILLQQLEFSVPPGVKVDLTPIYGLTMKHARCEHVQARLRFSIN
The data set can be described thus: Inhibition of CYP1A2 in human liver microsomes using ethoxyresorufin as substrate after 5 mins by LC-MS/MS analysis. The data set is classed as ADME, Microsome. Put shortly:
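Human liver microsomes with 1 mM NADPH at 37 °C. Test concentrations 0.05, 0.25, 0.5, 2.5, 5 and 25 μM; final DMSO 0.35%. CYP1A: 0.25 mg/mL microsomes, ethoxyresorufin 0.5 μM, 5 min. CYP2D6: 0.5 mg/mL microsomes, dextromethorphan 5 μM, 30 min. IC50 from the fall in metabolite formation versus vehicle control. Selective inhibitors served as positive controls.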

Data set [8] has as its system Ramos. Briefly: Antiproliferative activity against human Ramos cells after 48 hrs. The class given is functional, cell-based.
The subject of data set [9] is HCT-116. Briefly: Antiproliferative activity against human HCT116 cells after 48 hrs. The data set is classed as functional, cell-based. The settings on record: HCT-116, 48 h.
Data set [10] is described as follows: Half life in mouse liver microsomes at 5 uM by LC-MS/MS analysis. The class given is ADME, Microsome. In a few lines: (§1)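 5 μM with mouse, rat, dog or human liver microsomes (~0.87 mg/mL), 50 mM potassium phosphate pH 7.4, NADPH regeneration system, 37 °C.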
Data set [11] in a line: Half life in human liver microsomes at 5 uM by LC-MS/MS analysis. The data set is classed as ADME, Microsome. Put shortly:
as §1

Sequence of Cytochrome P450 2C9 (P11712 whole entry): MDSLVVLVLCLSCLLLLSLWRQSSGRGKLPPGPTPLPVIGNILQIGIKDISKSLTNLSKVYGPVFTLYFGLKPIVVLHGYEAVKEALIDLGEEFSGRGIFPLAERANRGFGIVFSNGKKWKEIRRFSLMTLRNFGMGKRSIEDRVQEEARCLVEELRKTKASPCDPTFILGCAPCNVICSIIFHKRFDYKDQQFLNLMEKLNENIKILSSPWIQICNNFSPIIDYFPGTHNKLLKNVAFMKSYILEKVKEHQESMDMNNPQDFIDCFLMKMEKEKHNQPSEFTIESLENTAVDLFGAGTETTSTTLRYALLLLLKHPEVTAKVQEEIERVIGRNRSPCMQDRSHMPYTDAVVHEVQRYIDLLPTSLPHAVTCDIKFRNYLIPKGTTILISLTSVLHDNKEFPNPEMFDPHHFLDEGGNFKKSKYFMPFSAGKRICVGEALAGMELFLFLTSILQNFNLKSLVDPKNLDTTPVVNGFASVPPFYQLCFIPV

Regarding `CN1C/C=C/CCOc2cccc(c2)-c2ccnc(n2)Nc2cccc(c2)C1` [ZOTIRACICLIB], the half-maximal inhibitory concentration (IC50) in data set [1] is 56 nM; against Cytochrome P450 2C9, over 25000 nM; on Cytochrome P450 1A2, over 25000 nM; in the data set on Ramos [8], 33 nM; in the data set with HCT-116 [9] it was 79 nM. Moreover, the inhibition in vivo at 75 mg/kg in the data set on Ramos [2] amounted to 42%. Also, in the data set with Ramos [3], the inhibition in vivo at 15 mg/kg was determined as 63%. Moreover, in the data set with HCT-116 [4], the “growth inhibition (GI)” value was “Dose-dependent effect”. In data set [5], this compound showed a Cmax of 1030 ng/mL. In addition, in [6], the half-life is 276 min. For the same compound, the clearance in [7] was 110 mL/min/kg. Further, the half-life at 5 µM in data set [10] turned out to be 12 min; in data set [11], 45 min.
